The record followed here is ChEMBL document CHEMBL4219191, “Discovery of new A- and B-type laxaphycins with synergistic anticancer activity” (Bioorg Med Chem, 2018).

Molecules are shown by their SMILES. Starred links: 1 amine or outer side, 2 acyl side, 3 side chain; linkers in the order of their positions; H or OH if unused. Non-standard residues stand in square brackets, D forms with d. Residues, ends and D or L forms follow the SMILES beside them. dβ3hAhp = CCCCC[C@H](CC(=O)[*:2])N[*:1]; d(aIle) = CC[C@H](C)[C@@H](N)C(=O)O; Hyp = O=C(O)[C@@H]1C[C@@H](O)CN1; X1 = C/C=C(/N[*:1])C(=O)[*:2]; hSer = N[C@@H](CCO)C(=O)O

The test system of assay [1] is HCT-116. The experiment in a line: Antiproliferative activity against human HCT116 cells after 48 hrs by MTT assay. It is filed as functional, cell-based. As to conditions: HCT-116, 48 h. In outline:
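HCT116 cells grown in DMEM with 10% FBS at 37 °C under 5% CO2. 10,000 cells per well were seeded and treated 24 h later with a concentration series in DMSO (0.5%). After 48 h more, MTT viability was read. Run in triplicate; IC50 by nonlinear regression.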
For orientation: Tetrazolium assays rely on reduction of a dye to a coloured formazan, in cell work by metabolically active cells.

Assay [2] concerns HCT-116. Briefly: Synergistic antiproliferative activity against human HCT116 cells assessed as combination index at 0.32 uM after 48 hrs in presence of 10 uM laxaphycin A by MTT assay. In kind it is functional.
In assay [3] the test system is HCT-116. The experiment in a line: Synergistic antiproliferative activity against human HCT116 cells assessed as combination index at 10 uM after 48 hrs in presence of 100 uM laxaphycin A by MTT assay. In kind it is functional.
Assay [4] has as its system HCT-116. Briefly: Synergistic antiproliferative activity against human HCT116 cells assessed as combination index at 0.1 uM after 48 hrs in presence of 3.2 uM laxaphycin A by MTT assay. In kind it is functional.
The test system of assay [5] is HCT-116. The experiment in a line: Synergistic antiproliferative activity against human HCT116 cells assessed as combination index at 0.32 uM after 48 hrs in presence of 3.2 uM laxaphycin A by MTT assay. In kind it is functional.
Assay [6] has as its system HCT-116. Briefly: Synergistic antiproliferative activity against human HCT116 cells assessed as combination index at 32 uM after 48 hrs in presence of 320 uM laxaphycin A by MTT assay. It is filed as functional.
In assay [7] the test system is HCT-116. Briefly: Synergistic antiproliferative activity against human HCT116 cells assessed as combination index at 0.1 uM after 48 hrs in presence of 1 uM laxaphycin A by MTT assay. It is filed as functional.
Assay [8] deals with HCT-116. Briefly: Synergistic antiproliferative activity against human HCT116 cells assessed as combination index at 3.2 uM after 48 hrs in presence of 32 uM laxaphycin A by MTT assay. In kind it is functional.
For assay [9], the system named is HCT-116. The experiment in a line: Synergistic antiproliferative activity against human HCT116 cells assessed as combination index at 1 uM after 48 hrs in presence of 32 uM laxaphycin A by MTT assay. It is filed as functional.
Assay [10] deals with HCT-116. Briefly: Synergistic antiproliferative activity against human HCT116 cells assessed as combination index at 0.032 uM after 48 hrs in presence of 1 uM laxaphycin A by MTT assay. It is filed as functional.
The test system of assay [11] is HCT-116. Briefly: Synergistic antiproliferative activity against human HCT116 cells assessed as combination index at 1 uM after 48 hrs in presence of 10 uM laxaphycin A by MTT assay. It is filed as functional.
Assay [12] has as its system HCT-116. Briefly: Synergistic antiproliferative activity against human HCT116 cells assessed as combination index at 320 uM after 48 hrs in presence of 32 uM laxaphycin B4 by MTT assay. It is filed as functional.
The test system of assay [13] is HCT-116. The experiment in a line: Synergistic antiproliferative activity against human HCT116 cells assessed as combination index at 10 uM after 48 hrs in presence of 0.32 uM laxaphycin B4 by MTT assay. In kind it is functional.
Assay [14] deals with HCT-116. The experiment in a line: Synergistic antiproliferative activity against human HCT116 cells assessed as combination index at 3.2 uM after 48 hrs in presence of 0.1 uM laxaphycin B4 by MTT assay. In kind it is functional.
For assay [15], the system named is HCT-116. The experiment in a line: Synergistic antiproliferative activity against human HCT116 cells assessed as combination index at 1 uM after 48 hrs in presence of 0.032 uM laxaphycin B4 by MTT assay. It is filed as functional.
The subject of assay [16] is HCT-116. Briefly: Synergistic antiproliferative activity against human HCT116 cells assessed as combination index at 32 uM after 48 hrs in presence of 1 uM laxaphycin B4 by MTT assay. In kind it is functional.
The subject of assay [17] is HCT-116. Briefly: Synergistic antiproliferative activity against human HCT116 cells assessed as combination index at 10 uM after 48 hrs in presence of 1 uM laxaphycin B4 by MTT assay. It is filed as functional.
In assay [18] the test system is HCT-116. Briefly: Synergistic antiproliferative activity against human HCT116 cells assessed as combination index at 32 uM after 48 hrs in presence of 3.2 uM laxaphycin B4 by MTT assay. It is filed as functional.
Assay [19] deals with HCT-116. The experiment in a line: Synergistic antiproliferative activity against human HCT116 cells assessed as combination index at 1 uM after 48 hrs in presence of 0.1 uM laxaphycin B4 by MTT assay. It is filed as functional.
Assay [20] deals with HCT-116. Briefly: Synergistic antiproliferative activity against human HCT116 cells assessed as combination index at 3.2 uM after 48 hrs in presence of 0.32 uM laxaphycin B4 by MTT assay. In kind it is functional.
The subject of assay [21] is HCT-116. Briefly: Synergistic antiproliferative activity against human HCT116 cells assessed as combination index at 100 uM after 48 hrs in presence of 10 uM laxaphycin B4 by MTT assay. It is filed as functional.

With `CCCCCCC[C@@H]1CC(=O)N[C@@H](C(C)C)C(=O)N[C@H]([C@@H](O)C(C)C)C(=O)N[C@@H](CCO)C(=O)N[C@H]([C@@H](O)C(C)C)C(=O)N[C@@H](CCC(N)=O)C(=O)N(C)[C@@H]([C@@H](C)CC)C(=O)N[C@H]([C@@H](O)C(N)=O)C(=O)N[C@@H]([C@@H](C)O)C(=O)N2C[C@H](O)C[C@H]2C(=O)N[C@H](CC(C)C)C(=O)N[C@@H]([C@@H](C)O)C(=O)N1`, the IC50 (as a rule, the concentration that gives 50% inhibition) with HCT-116 [1] stood at 1.7 µM. Besides, the CI with HCT-116 [2] came to 0.063; with HCT-116 [3] it was 0.0001; in the assay with HCT-116 [4], 0.121; in the assay on HCT-116 [5] it was 0.2909; in the assay with HCT-116 [6], 0.0002; in the assay on HCT-116 [7] it was 0.2457. Further, the CI is given as 0.0005 with HCT-116 [8], 0.029 in the assay on HCT-116 [9], 5.267 in the assay with HCT-116 [10] and 0.1157 in the assay on HCT-116 [11].

For `C/C=C1/NC(=O)[C@H](CCO)NC(=O)C[C@@H](CCCCC)NC(=O)CNC(=O)[C@H](CC(C)C)NC(=O)[C@@H]([C@@H](C)CC)NC(=O)[C@H](C(C)C)NC(=O)[C@@H](CC(C)C)NC(=O)[C@@H](Cc2ccccc2)NC(=O)[C@H](CCO)NC(=O)[C@@H]2C[C@@H](O)CN2C1=O` (cyclo(G[dβ3hAhp][hSer][X1][Hyp][hSer][dF][dL]V[d(aIle)]L)), the IC50 with HCT-116 [1] stood at 29 µM.

Compound `C/C=C1/NC(=O)[C@H](CCO)NC(=O)C[C@@H](CCCCC)NC(=O)CNC(=O)[C@H](CC(C)C)NC(=O)[C@@H]([C@@H](C)CC)NC(=O)[C@H]([C@@H](C)CC)NC(=O)[C@@H](CC(C)C)NC(=O)[C@@H](Cc2ccccc2)NC(=O)[C@H](CCO)NC(=O)[C@@H]2C[C@@H](O)CN2C1=O` [LAXAPHYCIN A] (cyclo(G[dβ3hAhp][hSer][X1][Hyp][hSer][dF][dL]I[d(aIle)]L)) had an IC50 in the assay with HCT-116 [1] of 23 µM. For the same compound, the CI in the assay with HCT-116 [12] was 0.0002; in the assay on HCT-116 [13], 0.063; in the assay with HCT-116 [14] it was 0.121; with HCT-116 [15], 5.267; in the assay on HCT-116 [16], 0.029; in the assay with HCT-116 [17], 0.1157. Moreover, the CI in the assay on HCT-116 [18] was determined as 0.0005; in the assay with HCT-116 [19], 0.2457; in the assay on HCT-116 [20] it was 0.2909; in the assay with HCT-116 [21], 0.0001.
